Like-named read-outs stand apart in the source and are kept apart here. Marks after values point to notes of the source that are not given here.
Tests used:
healthy volunteers [1] = system: healthy volunteers; set-up: species or system human; conditions: at observed mean TMR Cmax, healthy adults
[2] = system: heavily treatment‐experienced subjects; conditions: treated for 96 weeks, BRIGHTE, fostemsavir 600 mg b.i.d. ref 23; cited from earlier work
[3] = TMR after FTR 600 mg b.i.d., N = 16, healthy adults ref 21; cited from earlier work
healthy volunteers [4] = experiment: Adverse events and discontinuations in thorough QT study part 2; assay type: in vivo, human
healthy volunteers [5] = experiment: Thorough QT/QTc study part 2: Holter ECG, Fridericia-corrected QT interval; assay type: in vivo, human
Procedure, shortened: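 Healthy subjects, randomized four-period crossover with 10-day washouts, fed: oral fostemsavir 1,200 mg q.d. or 2,400 mg b.i.d. for 7 days, placebo b.i.d., or single moxifloxacin 400 mg on day 7. Triplicate ECGs from 24-h Holter, read centrally. Baseline is the mean of day-1 predose readings; readings 0.5–22.25 h post-dose on day 7. Linear mixed model gives 90% CI; bound 10 msec; assay sensitivity >5 msec at 2–4 h.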

healthy volunteers [6] = conditions: total daily fostemsavir dose of 20–2,400 mg ref 10; cited from earlier work
healthy volunteers [7] = experiment: Thorough QT study part 1 sentinel cohort safety; assay type: in vivo, human; conditions: fostemsavir 2,400 mg b.i.d. for 7 days (n = 6)
HIV‐1 = conditions: cited from earlier work
[8] = fostemsavir 1,200 mg q.d., at 6 hours postdose
[9] = fostemsavir 2,400 mg b.i.d., at 5 hours post‐AM dose

**Q.** Which results are given for `COc1cnc(-n2cnc(C)n2)c2c1c(C(=O)C(=O)N1CCN(C(=O)c3ccccc3)CC1)cn2COP(=O)(O)O` [fostemsavir]?
**A.** ddQTcF upper 90% CI boundary, model‐predicted (healthy volunteers [1]; FTR 600 mg b.i.d. + cobicistat 150 mg q.d.): ≤ 5.0 ms; ddQTcF upper 90% CI boundary, model‐predicted (healthy volunteers [1]; FTR 600 mg b.i.d. + cobicistat 150 mg q.d., listed as FTR): 5.0 ^a msec; ddQTcF upper 90% CI boundary, model‐predicted (healthy volunteers [1]; FTR 600 mg b.i.d.): ≤ 3.2 ms; ddQTcF upper 90% CI boundary, model‐predicted (healthy volunteers [1]; FTR 600 mg b.i.d., listed as FTR): 3.2 ^a msec; subjects discontinued due to QT prolongation (> 450 msec) [2]: Less than 2%; subjects discontinued due to QT prolongation (> 450 msec), number/total [2]: 7/371; Mean Cmax [3]: 2,096 ^b ng/mL; AE rate (healthy volunteers [4]; fostemsavir 1,200 mg q.d.): 53%; headache (healthy volunteers [4]; fostemsavir 1,200 mg q.d.): 16%; AE rate (healthy volunteers [4]; fostemsavir 2,400 mg b.i.d.): 56%; headache (healthy volunteers [4]; fostemsavir 2,400 mg b.i.d.): 35%; subjects discontinued for AEs (healthy volunteers [4]; fostemsavir 2,400 mg b.i.d. (vomiting, elevated aminotransferases, rash, headache/anxiety/dyspnea/pharyngeal edema)): five; Mean change from baseline, msec ddQTcF (healthy volunteers [5]; FTR 1,200 mg q.d. (A), day 7, 0.5 hour): –7.44 msec; Mean change from baseline, msec ddQTcF (healthy volunteers [5]; FTR 1,200 mg q.d. (A), day 7, 1 hour): –7.25 msec; Mean change from baseline, msec ddQTcF (healthy volunteers [5]; FTR 1,200 mg q.d. (A), day 7, 2 hour): –6.78 msec; Mean change from baseline, msec ddQTcF (healthy volunteers [5]; FTR 1,200 mg q.d. (A), day 7, 3 hour): –7.54 msec; Mean change from baseline, msec ddQTcF (healthy volunteers [5]; FTR 1,200 mg q.d. (A), day 7, 4 hour): –3.37 msec; Mean change from baseline, msec ddQTcF (healthy volunteers [5]; FTR 1,200 mg q.d. (A), day 7, 5 hour): –0.49 msec; Mean change from baseline, msec ddQTcF (healthy volunteers [5]; FTR 1,200 mg q.d. (A), day 7, 6 hour): –4.52 msec; Mean change from baseline, msec ddQTcF (healthy volunteers [5]; FTR 1,200 mg q.d. (A), day 7, 8 hour): –6.87 msec; Mean change from baseline, msec ddQTcF (healthy volunteers [5]; FTR 1,200 mg q.d. (A), day 7, 10 hour): 0.76 ms; Mean change from baseline, msec ddQTcF (healthy volunteers [5]; FTR 1,200 mg q.d. (A), day 7, 11.5 hour): –5.31 msec; Mean change from baseline, msec ddQTcF (healthy volunteers [5]; FTR 1,200 mg q.d. (A), day 7, 14 hour): –7.05 msec; Mean change from baseline, msec ddQTcF (healthy volunteers [5]; FTR 1,200 mg q.d. (A), day 7, 15 hour): –3.84 msec; Mean change from baseline, msec ddQTcF (healthy volunteers [5]; FTR 1,200 mg q.d. (A), day 7, 16 hour): –1.48 msec; Mean change from baseline, msec ddQTcF (healthy volunteers [5]; FTR 1,200 mg q.d. (A), day 7, 22.25 hour): –3.18 msec; Mean difference vs. placebo (90% CI), msec ddQTcF (healthy volunteers [5]; FTR 1,200 mg q.d. (A–D), day 7, 0.5 hour): 0.10 (–1.98, 2.18) msec; Mean difference vs. placebo (90% CI), msec ddQTcF (healthy volunteers [5]; FTR 1,200 mg q.d. (A–D), day 7, 1 hour): 0.51 (–1.57, 2.58) msec; Mean difference vs. placebo (90% CI), msec ddQTcF (healthy volunteers [5]; FTR 1,200 mg q.d. (A–D), day 7, 2 hour): 3.84 (1.75, 5.93) msec; Mean difference vs. placebo (90% CI), msec ddQTcF (healthy volunteers [5]; FTR 1,200 mg q.d. (A–D), day 7, 3 hour): 2.49 (0.40, 4.57) msec; Mean difference vs. placebo (90% CI), msec ddQTcF (healthy volunteers [5]; FTR 1,200 mg q.d. (A–D), day 7, 4 hour): 3.66 (1.58, 5.75) msec; Mean difference vs. placebo (90% CI), msec ddQTcF (healthy volunteers [5]; FTR 1,200 mg q.d. (A–D), day 7, 5 hour): 4.18 (2.11, 6.26) msec; Mean difference vs. placebo (90% CI), msec ddQTcF (healthy volunteers [5]; FTR 1,200 mg q.d. (A–D), day 7, 6 hour): 4.27 (2.19, 6.34) msec; Mean difference vs. placebo (90% CI), msec ddQTcF (healthy volunteers [5]; FTR 1,200 mg q.d. (A–D), day 7, 10 hour): 3.94 (1.86, 6.01) msec; Mean difference vs. placebo (90% CI), msec ddQTcF (healthy volunteers [5]; FTR 1,200 mg q.d. (A–D), day 7, 11.5 hour): 1.61 (–0.48, 3.69) msec; Mean difference vs. placebo (90% CI), msec ddQTcF (healthy volunteers [5]; FTR 1,200 mg q.d. (A–D), day 7, 14 hour): –0.10 (–2.18, 1.972) msec; Mean difference vs. placebo (90% CI), msec ddQTcF (healthy volunteers [5]; FTR 1,200 mg q.d. (A–D), day 7, 15 hour): 0.30 (–1.78, 2.38) msec; Mean difference vs. placebo (90% CI), msec ddQTcF (healthy volunteers [5]; FTR 1,200 mg q.d. (A–D), day 7, 16 hour): 0.04 (–2.04, 2.12) msec; Mean difference vs. placebo (90% CI), msec ddQTcF (healthy volunteers [5]; FTR 1,200 mg q.d. (A–D), day 7, 22.25 hour): 0.29 (–1.79, 2.36) msec; Mean change from baseline, msec ddQTcF (healthy volunteers [5]; FTR 2,400 mg b.i.d. (B), day 7, 0.5 hour): –6.04 msec; Mean change from baseline, msec ddQTcF (healthy volunteers [5]; FTR 2,400 mg b.i.d. (B), day 7, 1 hour): –6.15 msec; Mean change from baseline, msec ddQTcF (healthy volunteers [5]; FTR 2,400 mg b.i.d. (B), day 7, 2 hour): –6.90 msec; Mean change from baseline, msec ddQTcF (healthy volunteers [5]; FTR 2,400 mg b.i.d. (B), day 7, 3 hour): –3.67 msec; Mean change from baseline, msec ddQTcF (healthy volunteers [5]; FTR 2,400 mg b.i.d. (B), day 7, 4 hour): 1.64 ms; Mean change from baseline, msec ddQTcF (healthy volunteers [5]; FTR 2,400 mg b.i.d. (B), day 7, 5 hour): 6.50 ms; Mean change from baseline, msec ddQTcF (healthy volunteers [5]; FTR 2,400 mg b.i.d. (B), day 7, 6 hour): 0.18 ms; Mean change from baseline, msec ddQTcF (healthy volunteers [5]; FTR 2,400 mg b.i.d. (B), day 7, 8 hour): –3.46 msec; Mean change from baseline, msec ddQTcF (healthy volunteers [5]; FTR 2,400 mg b.i.d. (B), day 7, 10 hour): 1.51 ms; Mean change from baseline, msec ddQTcF (healthy volunteers [5]; FTR 2,400 mg b.i.d. (B), day 7, 11.5 hour): –3.88 msec; Mean change from baseline, msec ddQTcF (healthy volunteers [5]; FTR 2,400 mg b.i.d. (B), day 7, 14 hour): –1.65 msec; Mean change from baseline, msec ddQTcF (healthy volunteers [5]; FTR 2,400 mg b.i.d. (B), day 7, 15 hour): 4.45 ms; Mean change from baseline, msec ddQTcF (healthy volunteers [5]; FTR 2,400 mg b.i.d. (B), day 7, 16 hour): 8.59 ms; Mean change from baseline, msec ddQTcF (healthy volunteers [5]; FTR 2,400 mg b.i.d. (B), day 7, 22.25 hour): 0.16 ms; Mean difference vs. placebo (90% CI), msec ddQTcF (healthy volunteers [5]; FTR 2,400 mg b.i.d. (B–D), day 7, 0.5 hour): 1.50 (–0.63, 3.62) msec; Mean difference vs. placebo (90% CI), msec ddQTcF (healthy volunteers [5]; FTR 2,400 mg b.i.d. (B–D), day 7, 1 hour): 1.61 (–0.51, 3.73) msec; Mean difference vs. placebo (90% CI), msec ddQTcF (healthy volunteers [5]; FTR 2,400 mg b.i.d. (B–D), day 7, 2 hour): 3.72 (1.60, 5.84) msec; Mean difference vs. placebo (90% CI), msec ddQTcF (healthy volunteers [5]; FTR 2,400 mg b.i.d. (B–D), day 7, 3 hour): 6.36 (4.23, 8.48) msec; Mean difference vs. placebo (90% CI), msec ddQTcF (healthy volunteers [5]; FTR 2,400 mg b.i.d. (B–D), day 7, 4 hour): 8.67 (6.55, 10.79) msec; Mean difference vs. placebo (90% CI), msec ddQTcF (healthy volunteers [5]; FTR 2,400 mg b.i.d. (B–D), day 7, 5 hour): 11.18 (9.05, 13.30) msec; Mean difference vs. placebo (90% CI), msec ddQTcF (healthy volunteers [5]; FTR 2,400 mg b.i.d. (B–D), day 7, 6 hour): 8.96 (6.84, 11.10) msec; Mean difference vs. placebo (90% CI), msec ddQTcF (healthy volunteers [5]; FTR 2,400 mg b.i.d. (B–D), day 7, 8 hour): 5.33 (3.21, 7.46) msec; Mean difference vs. placebo (90% CI), msec ddQTcF (healthy volunteers [5]; FTR 2,400 mg b.i.d. (B–D), day 7, 10 hour): 4.69 (2.57, 6.81) msec; Mean difference vs. placebo (90% CI), msec ddQTcF (healthy volunteers [5]; FTR 2,400 mg b.i.d. (B–D), day 7, 11.5 hour): 3.04 (0.92, 5.17) msec; Mean difference vs. placebo (90% CI), msec ddQTcF (healthy volunteers [5]; FTR 2,400 mg b.i.d. (B–D), day 7, 14 hour): 5.30 (3.18, 7.43) msec; Mean difference vs. placebo (90% CI), msec ddQTcF (healthy volunteers [5]; FTR 2,400 mg b.i.d. (B–D), day 7, 15 hour): 8.60 (6.47, 10.73) msec; Mean difference vs. placebo (90% CI), msec ddQTcF (healthy volunteers [5]; FTR 2,400 mg b.i.d. (B–D), day 7, 16 hour): 10.10 (7.98, 12.23) msec; Mean difference vs. placebo (90% CI), msec ddQTcF (healthy volunteers [5]; FTR 2,400 mg b.i.d. (B–D), day 7, 22.25 hour): 3.63 (1.51, 5.75) msec; change from placebo in baseline‐adjusted Fridericia‐corrected QTc (ddQTcF) (healthy volunteers [5]; Fostemsavir 1,200 mg b.i.d.): did not result in a clinically meaningful change; effect on heart rate, QRS or PR intervals, or waveform morphology (healthy volunteers [5]; fostemsavir 1,200 mg q.d. and 2,400 mg b.i.d.): did not have a clinically meaningful effect; upper bound of the 90% CI around ddQTcF (healthy volunteers [5]; fostemsavir 1,200 mg q.d., all time points): below 10 msec; ddQTcF upper bound of two‐sided 90% CI at maximum (healthy volunteers [5]; [8]): 6.3 ms; maximum time‐matched ddQTcF (healthy volunteers [5]; [8]): 4.3 ms; subjects with maximum QTcF between 450 and 480 msec (healthy volunteers [5]; fostemsavir 2,400 mg b.i.d.): Three; subjects with maximum change in QTcF between 30 and 60 msec (healthy volunteers [5]; fostemsavir 2,400 mg b.i.d.): Four; ddQTcF upper bound of two‐sided 90% CI at maximum (healthy volunteers [5]; [9]): 13.3 ms; maximum time‐matched ddQTcF (healthy volunteers [5]; [9]): 11.2 ms; ddQTcF upper bound of two‐sided 90% CI at maximum (healthy volunteers [5]; fostemsavir 2,400 mg b.i.d., at 5 hours post‐AM dose, listed as FTR): 13.3 (at 5 hour) msec; cardiovascular abnormalities (healthy volunteers [6]): no clinically relevant cardiovascular abnormalities were observed; safety data (healthy volunteers [7]): all AEs (primarily dizziness and headache) were mild and there were no relevant cardiac signals; activity with regard to HIV‐1 tropism (HIV‐1): active regardless of HIV‐1 tropism; in vitro cross‐resistance to other antiretroviral drug classes (HIV‐1): no in vitro cross‐resistance
